Measurements: ChEMBL document CHEMBL1157658, “Structure-activity relationship of (N)-Methanocarba phosphonate analogues of 5'-AMP as cardioprotective agents acting through a cardiac P2X receptor” (J Med Chem, 2010)
Activity calls are given as the source filed them. No cut-off for these calls is given here.

Key:
Mus musculus [1] = test: Cardioprotective effect in calsequestrin transgenic mouse model of severe cardiomyopathy and heart failure assessed as improvement of echocardiography-derived fractional shortening at 3.3 uM, sc administered per day via minipump measured after 28 days by transthoracic echocardiographic analysis; type: functional
Procedure, shortened: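 CSQ-overexpressing transgenic mice (lethal heart failure near 3 months); analogue dissolved at 3.3 μM in sterile saline/PBS pH 7.4 (200 μL pump load), sterile-filtered, infused subcutaneously by mini-osmotic pump at 6 μL/day for 28 days; vehicle-infused CSQ controls. Under 1% isoflurane, M-mode echocardiography gave LVEDD, LVESD and FS ((LVEDD-LVESD)/LVEDD), averaged over >3 cardiac cycles; one-way ANOVA with post-test.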

P2Y purinoceptor 1 [2] = target: T1, P2Y purinoceptor 1 (Homo sapiens, UniProt P47900); test: Activation of human P2Y1 receptor expressed in human 1321N1 cells assessed as induction of calcium flux up to 10 uM by FLIPR assay; type: functional, cell-based
Procedure, shortened: (§1)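 1321N1 human astrocytoma cells stably expressing hP2Y1, grown overnight at 37 °C, 5% CO2 (to ~80% confluency), loaded with calcium-4 dye plus probenecid (no wash), 1 h at rt. Compounds diluted in Hank's buffer pH 7.2, tested up to 10 μM; FLIPR-Tetra at rt, ex 485/em 525 nm, duplicates. Response is peak fluorescence minus pre-exposure basal.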

P2Y purinoceptor 1 [3] = target: T1, P2Y purinoceptor 1; test: Agonist activity at human P2Y1 receptor expressed in human 1321N1 cells by PLC assay; type: functional, cell-based
P2Y purinoceptor 1 [4] = target: T1, P2Y purinoceptor 1; test: Activation of human P2Y1 receptor expressed in human 1321N1 cells assessed as induction of calcium flux by FLIPR assay; type: functional, cell-based
P2Y purinoceptor 1 [5] = target: T1, P2Y purinoceptor 1; test: Activation of human P2Y1 receptor expressed in human 1321N1 cells assessed as induction of calcium flux by FLIPR assay relative to 2-MeSADP; type: functional, cell-based; procedure, shortened: as §1
1321-N1 = test: Induction of calcium flux in human 1321N1 cells at 10 uM by FLIPR assay; type: functional, cell-based
Mus musculus [6] = test: Cardioprotective effect in calsequestrin transgenic mouse model of heart failure assessed as increased shortening of heart septum and left ventricular free wall at 3.3 uM, sc administered per day via minipump measured after 28 days by transthoracic echocardiographic analysis; type: functional, organism-based
Procedure, shortened: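 Calsequestrin-overexpressing transgenic mice (hypertrophy, lethal heart failure near 3 months). Compound at 3.3 μM in sterile saline/PBS pH 7.4, filter-sterilized, infused subcutaneously via osmotic minipump at 6 μL/day for 28 days; saline-infused controls. Under 1% isoflurane, M-mode echocardiography gave LVEDD, LVESD and FS = (LVEDD−LVESD)/LVEDD, averaged over >3 cardiac cycles; mean ± SE, one-way ANOVA with post-test.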

T1 sequence (P47900 whole entry): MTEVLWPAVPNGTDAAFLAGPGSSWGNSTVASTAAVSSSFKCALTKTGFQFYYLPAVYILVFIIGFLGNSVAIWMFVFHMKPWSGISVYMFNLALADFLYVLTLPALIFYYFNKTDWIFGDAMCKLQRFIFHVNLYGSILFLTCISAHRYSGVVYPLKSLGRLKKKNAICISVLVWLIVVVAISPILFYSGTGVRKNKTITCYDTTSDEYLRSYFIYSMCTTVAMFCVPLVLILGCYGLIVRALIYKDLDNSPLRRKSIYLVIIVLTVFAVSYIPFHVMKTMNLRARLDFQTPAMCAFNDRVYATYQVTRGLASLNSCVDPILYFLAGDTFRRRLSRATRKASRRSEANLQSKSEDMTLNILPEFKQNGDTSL

For `Nc1nc(Cl)nc2c1ncn2[C@H]1[C@H](O)[C@H](O)[C@@]2(CCP(=O)(O)O)C[C@H]12`, the Activity (Mus musculus [1]) was 19.26% and the Activity (P2Y purinoceptor 1 [2]) was “inactive”.

In the case of `Nc1nc(Cl)nc2c1ncn2[C@H]1[C@H](O)[C@H](O)[C@@]2(COP(=O)(O)O)C[C@H]12`, the Activity (Mus musculus [1]) is reported as 15.47%, the EC50 (P2Y purinoceptor 1 [3]) is reported as 1890 nM and the EC50 (P2Y purinoceptor 1 [4]) is reported as 722 nM. The %max (P2Y purinoceptor 1 [5]) was 80%.

For `Nc1nc(Cl)nc2c1ncn2[C@H]1[C@H](O)[C@H](O)[C@@]2(/C=C/P(=O)(O)O)C[C@H]12`, the Activity (Mus musculus [1]) was 12.12% and the Activity (P2Y purinoceptor 1 [2]) was “inactive”.

With `CP(=O)(O)C[C@]12C[C@@H]1[C@@H](n1cnc3c(N)nc(Cl)nc31)[C@H](O)[C@@H]2O` the Activity (Mus musculus [1]) was 15% and the Activity (P2Y purinoceptor 1 [2]) was “inactive”.

In the case of `CSc1nc(N)c2ncn([C@@H]3O[C@H](COP(=O)(O)OP(=O)(O)O)[C@@H](O)[C@H]3O)c2n1`, the Activity (1321-N1) is reported as “inactive”.

`Nc1ncnc2c1ncn2[C@H]1[C@H](O)[C@H](O)[C@@]2(CP(=O)(O)O)C[C@H]12` was tested, and the Activity (Mus musculus [1]) was 16.23% and the Activity (P2Y purinoceptor 1 [2]) was “inactive”.

With `Nc1ncnc2c1ncn2[C@H]1[C@H](O)[C@H](O)[C@@]2(CCP(=O)(O)O)C[C@H]12` the Activity (Mus musculus [1]) was 11.15% and the Activity (P2Y purinoceptor 1 [2]) was “inactive”.

In the case of `Nc1ncnc2c1ncn2[C@H]1[C@H](O)[C@H](O)[C@@]2(/C=C/P(=O)(O)O)C[C@H]12`, the Activity (Mus musculus [1]) is reported as 13.88% and the Activity (P2Y purinoceptor 1 [2]) is reported as “inactive”.

In the case of `Nc1nc(Cl)nc2c1ncn2[C@H]1[C@H](O)[C@H](O)[C@@]2(CP(=O)(O)O)C[C@H]12`, the Activity (Mus musculus [1]) is reported as 20.25%, the Activity (Mus musculus [6]) is reported as “Active” and the Activity (P2Y purinoceptor 1 [2]) is reported as “inactive”.
